Assay [1] in a line: inhibitors of TNFa-induced NFkB p65 translocation, primary screen, imaging, HUVEC, MLSMR starter and 10KST1 sets (AID 438;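 active = inhibition above 20% together with a positive visual image hit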;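 note: compound added about 3h40 before a 20 min TNFalpha stimulation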;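 for inhibition: signal is the nuclear over cytoplasmic p65 intensity ratio per well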). Particulars: HUVEC TNFa-induced p65 nuclear translocation; cell count: measured here: nuclei count (cytotoxicity indicator), at 2.08 µM; inhibition: at 2 µM, stronger effect = higher value, 0% TNFa-plus-vehicle, 100% no-TNFa wells.
A short description of assay [2]: endothelial E-selectin expression blockers – imaging, HUVEC, immunofluorescence, MLSMR starter and 10KST1 sets, primary screen (AID 487;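 active = visually confirmed hit in the image check and inhibition above 20%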;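 for inhibition: signal is fraction of cell area covered by stained E-selectin grains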;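 for nuclei count: 100% = median nuclei count of all wells on the same plate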). Conditions: HUVEC TNFalpha-induced E-selectin immunofluorescence imaging, at 2 µM; inhibition: stronger effect = higher value; nuclei count: measured here: cell number, toxicity.
Assay [3] can be described thus: Primary imaging screen for DUSP6 inhibitors that restore phospho-Erk in transfected HeLa cells, chemical complementation (AID 609;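 active = compounds giving at least 50% inhibition in the cell-based MKP-3 phosphatase rescue imaging test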;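 for inhibition: phospho-Erk level distribution per well compared with pooled transfected vehicle control wells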). Conditions: HeLa MKP-3 transfected, phospho-Erk imaging KS statistic, at 10 µM, cells stimulated with TPA for 15 min.
Assay [4] concerns the target Dual specificity protein phosphatase 6 (Homo sapiens) (UniProt Q16828). The description is as above. Conditions: HeLa MKP-3 transfected, phospho-Erk imaging KS statistic; at 10 µM; stronger effect = higher value; cells stimulated with TPA for 15 min.
The target of assay [5] is Voltage-gated potassium channel subunit beta-2 (Rattus norvegicus) (UniProt P62483). Nature of the assay: inhibitors of rat Kvbeta2 reductase activity – biochemical, NADPH fluorescence, primary screen (AID 622;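 active = fluorescence slope higher than the sample average by over 3 SD, cut at about -0.22 in these data, passing the limit was not always enough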;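 note: slope of raw intensity against log time taken from 70 to 1610 s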). Particulars: recombinant KvBeta, 4-cyanobenzaldehyde reduction, at 10 µM, stronger effect = higher value.
Assay [6] shares this target. Nature of the assay: enhancers of rat Kvbeta2 NADPH turnover – biochemical, NADPH fluorescence, primary screen (AID 623;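 active = NADPH fluorescence slope more negative than the mean of all samples by about 3 SD, 99.7% confidence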;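 note: fluorescence intensity change per second fitted from 20 to 320 s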). Particulars: Recombinant KvBeta, NADPH fluorescence decrease slope, 10 min; at 10 µM; stronger effect = lower value.
In assay [7] the target is Alpha-2C adrenergic receptor (Homo sapiens) (UniProt P18825). Nature of the assay: compounds altering alpha2C-coupled GIRK flux – cell-based, HEK293 alpha2C/GIRK1/2, thallium flux, primary screen (AID 624;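 active = fluorescence slope after compound addition differing from the mean of all screened samples at 99.7% confidence, in either direction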;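 note: slope of fluorescence ratio to pre-addition baseline per second over 15 to 24 s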). Particulars: thallium flux BTC fluorescence, at 10 µM, actives lie on both sides.
A short description of assay [8]: inhibitors of larval lipid processing in zebrafish, primary screen, whole organism, PED6 fluorescence, gall bladder and intestine (AID 686;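 active = a full or partial loss of lipid-probe fluorescence in the fish gall bladder, intestine or both, judged by eye; inactive = no fluorescence loss, or compound toxic to the fish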;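 note: larvae 5 to 7 days old with five fish per well; signal comes from phospholipase A2 cleavage of quenched PED6 carried via bile; overnight exposure to compound and PED6 before scoring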). Conditions: Zebrafish larvae PED6 lipid processing, fluorescence scoring; screened at 20 µM (by protocol). The gist of the method:
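Doses: 20 µM single dose. Test system: live zebrafish larvae aged 5-7 days, whole organism. Quantity: five larvae per well. Measured by: By-eye fluorescence microscopy. Reagent: ingested quenched lipid PED6 at 100 nM. Read-out: visual per-well fluorescence inhibition score. Times: overnight exposure of larvae to compound plus PED6.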

Assay [9] is described as follows: loss of swimming-algae plug formation – whole organism, Chlamydomonas reinhardtii, WT vs cilia-less mutant, absorbance, 96-well, primary screen (AID 463189).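 Note: 0% = wild type cc124 cells in DMSO and 100% = ciliumless bld1 mutant cells.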 Particulars: Chlamydomonas reinhardtii gravitaxis, OD600 absorbance, 2 days; at 10 µM; stronger effect = higher value.
The mark [10] stands for this setting: measured here: cell density z-score.
The mark [11] stands for this setting: measured here: nuclear c-Myc green intensity z-score.
Where [12] appears, read: measured here: nuclear pErk red intensity z-score, stronger effect = higher value.

Calls of active or inactive are those of the source.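 Rule for the calls, unless noted: active = inhibition at or above 50% relative to wild type and mutant plate controls; inactive = inhibition below 50%.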

Chain of Voltage-gated potassium channel subunit beta-2 (Rattus norvegicus) (P62483 whole entry, looked up): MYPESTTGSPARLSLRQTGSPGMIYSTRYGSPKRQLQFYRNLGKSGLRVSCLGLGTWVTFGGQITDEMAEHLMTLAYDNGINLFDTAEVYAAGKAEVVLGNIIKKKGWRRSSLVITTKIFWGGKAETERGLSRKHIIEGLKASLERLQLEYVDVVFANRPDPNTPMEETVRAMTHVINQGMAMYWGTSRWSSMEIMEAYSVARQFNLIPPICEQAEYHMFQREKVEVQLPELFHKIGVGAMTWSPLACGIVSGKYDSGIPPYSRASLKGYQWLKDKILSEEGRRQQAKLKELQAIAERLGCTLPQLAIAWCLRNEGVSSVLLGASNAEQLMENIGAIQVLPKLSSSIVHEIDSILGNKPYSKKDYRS
Chain of Dual specificity protein phosphatase 6 (Homo sapiens) (Q16828 whole entry, looked up): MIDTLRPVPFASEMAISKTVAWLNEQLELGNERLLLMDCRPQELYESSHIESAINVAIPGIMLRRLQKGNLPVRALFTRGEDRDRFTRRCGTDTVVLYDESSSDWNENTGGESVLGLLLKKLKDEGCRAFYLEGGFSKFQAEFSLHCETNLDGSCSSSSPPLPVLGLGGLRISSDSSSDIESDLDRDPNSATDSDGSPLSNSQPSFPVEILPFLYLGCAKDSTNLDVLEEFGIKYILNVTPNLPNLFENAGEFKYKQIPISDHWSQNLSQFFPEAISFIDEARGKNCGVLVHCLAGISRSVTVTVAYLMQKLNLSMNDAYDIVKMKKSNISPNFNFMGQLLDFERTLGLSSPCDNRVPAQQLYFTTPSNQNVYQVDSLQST
Chain of Alpha-2C adrenergic receptor (Homo sapiens) (P18825 whole entry, looked up): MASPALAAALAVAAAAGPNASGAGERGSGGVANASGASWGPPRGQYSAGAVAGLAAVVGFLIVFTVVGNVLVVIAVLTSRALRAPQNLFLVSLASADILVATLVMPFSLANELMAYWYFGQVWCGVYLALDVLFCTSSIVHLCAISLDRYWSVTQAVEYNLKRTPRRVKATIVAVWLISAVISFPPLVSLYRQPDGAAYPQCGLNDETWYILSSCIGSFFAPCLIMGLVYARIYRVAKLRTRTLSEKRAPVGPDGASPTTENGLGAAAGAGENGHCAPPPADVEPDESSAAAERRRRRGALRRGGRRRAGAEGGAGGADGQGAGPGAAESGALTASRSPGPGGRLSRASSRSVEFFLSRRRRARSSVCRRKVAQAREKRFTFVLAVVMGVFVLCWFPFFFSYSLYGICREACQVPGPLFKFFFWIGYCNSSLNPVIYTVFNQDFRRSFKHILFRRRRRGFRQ

Take `COc1cccc(C2/C(=C(/O)c3cnn(-c4ccccc4)c3C)C(=O)C(=O)N2CCN(C)C)c1OC` (configuration not stated): the cell count in assay [1] was determined as 502. Further, the inhibition in assay [1] is 6.3% (inactive); in [2], -119% (inactive); in [4], -7.01% (inactive); in [9] it was 8.54% (inactive). This compound returned a nuclei count in assay [2] of 152%. The z-score in assay [3] (setting [10]) was -0.295; in assay [3] (setting [11]), 0.206; in assay [3] (setting [12]), -1.1. Also, the fluorescence slope in [5] was -0.506 (inactive). Moreover, the NADPH fluorescence slope in [6] is -2.1e-05 (inactive). For the same compound, the slope in assay [7] was 0.00541 (inactive). The compound was called inactive in assay [8].

On to `Cn1ncc(N=Cc2ccccc2O)c1C(=O)Nc1ccccc1`, for which, in assay [1], the cell count came to 635. Further, the inhibition is -3.8% (inactive) in assay [1], -20.9% (inactive) in [2], 4.25% (inactive) in assay [4] and 0.038% (inactive) in assay [9]. The nuclei count in assay [2] is 140%. Moreover, the values for the z-score in assay [3] (setting [10]), in assay [3] (setting [11]) and in assay [3] (setting [12]) were -0.0255, 0.841 and 1.17, respectively. In [5], the fluorescence slope was -0.5 (inactive). Moreover, the NADPH fluorescence slope in assay [6] is -0.000122 (inactive). Besides, in [7], the slope is 0.00441 (inactive). In addition, the call in assay [8] was inactive.

For the compound `CCNC(=O)Nn1c(C)nnc1C`, in assay [1], the cell count came to 604. In addition, the inhibition was 5% (inactive) in assay [1], 15.6% (inactive) in assay [2], -8.27% (inactive) in assay [4] and 7.13% (inactive) in assay [9]. In assay [2], the nuclei count was determined as 129%. In addition, the z-score was -0.49 in assay [3] (setting [10]), 0.191 in [3] (setting [11]) and -0.43 in [3] (setting [12]). Besides, the fluorescence slope in assay [5] was -0.469 (inactive). Also, in assay [6], the NADPH fluorescence slope was -0.000298 (inactive). The slope in assay [7] was 0.00578 (inactive). Moreover, in assay [8], the result was inactive.

`CC1(c2ccco2)NC(=O)NC1=O` (configuration not stated): the cell count in assay [1] is 665. Besides, the inhibition in assay [1] was -2.9% (inactive); in [2] it was -112% (inactive); in assay [4], -3.98% (inactive); in assay [9] it was -5.4% (inactive). In assay [2], this compound came in with a nuclei count of 160%. For the same compound, the z-score in assay [3] (setting [10]) is -0.981; in assay [3] (setting [11]), -0.00713; in assay [3] (setting [12]), 0.00425. In addition, the fluorescence slope in assay [5] is -0.492 (inactive). For the same compound, the NADPH fluorescence slope in [6] is -0.00016 (inactive). Besides, in [7], the slope was 0.00442 (inactive). The compound was classed as inactive in assay [8].

Regarding `Cc1c(C(=O)O)c(=S)sn1CCOc1ccccc1`, in assay [1], the cell count came out at 646. Besides, the inhibition in assay [1] was -1.9% (inactive); in [2], 16.3% (inactive); in [4] it was 14% (inactive); in assay [9] it was 4.87% (inactive). In assay [2], this compound registered a nuclei count of 159%. Also, the z-score in assay [3] (setting [10]) was determined as 0.114; in assay [3] (setting [11]), 1.14; in assay [3] (setting [12]) it was 0.102. The fluorescence slope in assay [5] is -0.256 (inactive). The NADPH fluorescence slope in [6] is 1.3e-05 (inactive). Moreover, the slope in assay [7] is 0.00412 (inactive). The outcome in assay [8] was inactive.

With `CNC(=O)c1ncnnc1N(C)C(=O)NCc1ccccc1`, the cell count in assay [1] was 506. Moreover, the inhibition was -21% (inactive) in [1], -54.6% (inactive) in assay [2], -9.66% (inactive) in [4] and 9.13% (inactive) in assay [9]. In addition, the nuclei count in assay [2] came out at 134%. For the same compound, the z-score was 0.229 in assay [3] (setting [10]), 0.0819 in [3] (setting [11]) and -1.12 in assay [3] (setting [12]). The fluorescence slope in assay [5] is -0.531 (inactive). Further, the NADPH fluorescence slope in [6] is -2.3e-05 (inactive). The slope in assay [7] is 0.00729 (inactive). Besides, in [8], the call was inactive.

Turning to `Cc1nn2c(-c3ccc(Cl)cc3)nnc2s1`, the cell count in [1] is 551. The inhibition in assay [1] is -6.5% (inactive); in [2], -65.8% (inactive); in assay [4] it was -6.06% (inactive); in assay [9] it was 17.4% (inactive). This compound registered a nuclei count in assay [2] of 86.3%. For the same compound, the z-score in assay [3] (setting [10]) was -0.293; in [3] (setting [11]), -0.329; in [3] (setting [12]), 0.206. Besides, the fluorescence slope in assay [5] was -0.421 (inactive). Moreover, the NADPH fluorescence slope in assay [6] was -1.1e-05 (inactive). Besides, in [7], the slope was 0.00662 (inactive). In addition, in [8], the call was inactive.

Take `CN(C)CC(O)COc1ccc(C(C)(C)c2ccc(OCC(O)CN(C)C)cc2)cc1` (configuration not stated): the cell count in assay [1] came to 459. For the same compound, the inhibition in [1] is 2.6% (inactive); in [2], -216% (inactive); in assay [4] it was -5.62% (inactive); in assay [9], -19.9% (inactive). In assay [2], the nuclei count was found to be 154%. Besides, the z-score in [3] (setting [10]) was -1.06; in assay [3] (setting [11]), 1.22; in assay [3] (setting [12]), 0.592. Moreover, the fluorescence slope in assay [5] is -0.397 (inactive). For the same compound, in assay [6], the NADPH fluorescence slope is -3.1e-05 (inactive). The slope in assay [7] is 0.0054 (inactive). In addition, in assay [8], the compound was called inactive.

For the compound `CC(C)OC(=O)c1nn2c(C(F)(F)F)cc(-c3ccc(Br)o3)nc2c1Br`, the cell count in assay [1] turned out to be 519. Besides, the inhibition in [1] was -4.9% (inactive); in [2] it was 5.6% (inactive); in assay [4], -9.7% (inactive); in assay [9], 18.5% (inactive). The nuclei count in assay [2] was found to be 127%. Besides, the z-score was -1.28 in [3] (setting [10]), -0.277 in assay [3] (setting [11]) and 1.66 in assay [3] (setting [12]). For the same compound, the fluorescence slope in assay [5] was -0.29 (inactive). The NADPH fluorescence slope in assay [6] is -4.3e-06 (inactive). Besides, the slope in [7] is 0.00144 (inactive). In assay [8], the outcome was inactive.

In the case of `C=COC(=O)CSc1nc(-c2cccs2)ccc1C#N`, the cell count in [1] stood at 659. Moreover, the inhibition in assay [1] is -10.8% (inactive); in assay [2], -26.9% (inactive); in [4], -5.62% (inactive); in assay [9] it was 8.37% (inactive). For the same compound, the nuclei count in assay [2] is 152%. Further, the z-score was -1.42 in assay [3] (setting [10]), 1.7 in assay [3] (setting [11]) and 0.138 in assay [3] (setting [12]). The fluorescence slope in [5] is -0.385 (inactive). Further, the NADPH fluorescence slope in assay [6] was -2.3e-06 (inactive). The slope in assay [7] is 0.0065 (inactive). The compound was called inactive in assay [8].

Turning to `C=CCOC(=O)C(C#N)c1nc2ccccc2nc1N1CCN(c2ccccc2OCC)CC1` (configuration not stated), the cell count in assay [1] turned out to be 543. The inhibition in assay [1] was -30.2% (inactive); in assay [2] it was -94.9% (inactive); in assay [4], -11.5% (inactive); in assay [9], -7.78% (inactive). In assay [2], this compound came in with a nuclei count of 165%. The z-score in assay [3] (setting [10]) is -0.552; in [3] (setting [11]), -0.297; in [3] (setting [12]) it was 0.325. The fluorescence slope in assay [5] was -0.494 (inactive). In addition, the NADPH fluorescence slope in assay [6] is -3.6e-05 (inactive). For the same compound, the slope in assay [7] is 0.00373 (inactive). The call in assay [8] was inactive.

`O=c1c2c3c(sc2n2cnnc2n1Cc1ccccc1)CN(Cc1ccccc1)CC3`: the cell count in [1] was determined as 620. Further, the inhibition was -1.6% (inactive) in [1], 66.2% (inactive) in assay [2], 6.04% (inactive) in [4] and 22.4% (inactive) in assay [9]. The nuclei count in [2] turned out to be 104%. For the same compound, the z-score in [3] (setting [10]) stood at 0.015; in [3] (setting [11]), 0.568; in assay [3] (setting [12]) it was 0.295. For the same compound, the fluorescence slope in assay [5] was -0.427 (inactive). Also, in [6], the NADPH fluorescence slope is -1.4e-05 (inactive). Further, the slope in [7] is 0.0049 (inactive). In [8], the compound was classed as inactive.

Consider `CCCOc1ccc(CSC(CC(=O)O)C(=O)O)cc1` (configuration not stated), for which, in [1], the cell count came to 542. Moreover, the inhibition in [1] is 1.4% (inactive); in assay [2], -21% (inactive); in [4], -3.5% (inactive); in [9], 15.7% (inactive). In assay [2], this compound yielded a nuclei count of 124%. The z-score in [3] (setting [10]) was 1.34; in assay [3] (setting [11]), -1.26; in assay [3] (setting [12]) it was -1.51. In addition, in assay [5], the fluorescence slope is -0.332 (inactive). Moreover, the NADPH fluorescence slope in [6] is 1.3e-05 (inactive). The slope in [7] was 0.00503 (inactive). Moreover, in assay [8], the compound was called inactive.

Regarding `Nc1nonc1-c1noc(-c2ccccc2)n1`, in assay [1], the cell count is 480. The inhibition was -3.5% (inactive) in assay [1], -26.8% (inactive) in assay [2], 13.2% (inactive) in assay [4] and 33.2% (inactive) in assay [9]. In assay [2], this compound yielded a nuclei count of 122%. Moreover, the z-score in assay [3] (setting [10]) was 0.154; in [3] (setting [11]), 1.08; in assay [3] (setting [12]), -0.0551. Also, the fluorescence slope in assay [5] is -0.516 (inactive). In addition, the NADPH fluorescence slope in [6] was -3.2e-05 (inactive). Also, the slope in assay [7] was 0.00533 (inactive). In addition, the result in assay [8] was inactive.

Source of the values: PubChem BioAssay.
